# ARNT TACC3 PPI: disrupts binding between human ARNT and TACC3; AlphaScreen His-ARNT PAS-B/GST-TACC3 binding, luminescence; TACC3 fragment carries E629A point mutation; inhibition, % at 9.99 µM; 390,000 tested, 0.66% active; AID 623870;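 active means mean inhibition of replicates at least 50% and at least half of replicates each reaching 50%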;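 further: 0% = complete ARNT plus TACC3 wells and 100% = ARNT alone without TACC3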
# miR122 inh: inhibitors of miR-122 in Huh7 cells; Huh7 miR-122 Renilla luciferase sensor, 48 h; neutral wells = 0, positive control = 100; activation (reporter increase), % at 12.5 µM; 340,000 tested, 0.3% active; AID 602342;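 active means mean replicate activation score at least 90 and every replicate individually at or above 90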;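 further: higher luciferase means less miR-122 activity so hits act as miR-122 inhibitors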
# CAL PDZ FP-1: CAL PDZ (human) peptide binding inhibition. Q9HD26. purified CAL PDZ, TMR-peptide fluorescence polarization, 1 h. inhibition, % at 24.9 µM. 300,000 tested, 0.92% active;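 active means mean inhibition of at least 30% with at least half of replicates also reaching 30%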;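 further: 0% = DMSO neutral control and 100% = excess unlabeled competitor peptide PRC23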
# CAL PDZ FP-2: inhibitors of human CAL PDZ peptide binding; Q9HD26; purified CAL PDZ, TMR-peptide fluorescence polarization, 1 h; inhibition, % at 20 µM; 330,000 tested, 0.02% active;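 active means highest replicate inhibition of at least 40%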;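 further: plate controls were DMSO neutral control wells for no effect and unlabeled competitor peptide control wells for full effect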
#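 Test system: purified CerCALP PDZ construct; Compound dosing: one concentration, 20 µM compound; Also added: TMR-labelled reporter peptide T*-PRC34 bound in PDZ groove; Read-out: inhibition from polarization loss; Controls: unlabelled peptide and DMSO controls; Signal: FP readout, S and P plane fluorescence; Incubation: 1 h at RT.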
# SR-BI HDL uptake: inhibitors of mouse SR-BI mediated HDL lipid uptake; Q61009; ldlA[mSR-BI] CHO cells, DiI-HDL uptake fluorescence, 3 h; 320,000 tested, 0.96% active; inhibition, % at 12.5 µM; AID 488896;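 active means mean replicate inhibition of at least 70% and a set share of replicates each scoring 70 or more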;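 further: 0% = median of neutral control wells and 100% = median of positive control wells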
# Target sequence (Q61009 whole entry, looked up): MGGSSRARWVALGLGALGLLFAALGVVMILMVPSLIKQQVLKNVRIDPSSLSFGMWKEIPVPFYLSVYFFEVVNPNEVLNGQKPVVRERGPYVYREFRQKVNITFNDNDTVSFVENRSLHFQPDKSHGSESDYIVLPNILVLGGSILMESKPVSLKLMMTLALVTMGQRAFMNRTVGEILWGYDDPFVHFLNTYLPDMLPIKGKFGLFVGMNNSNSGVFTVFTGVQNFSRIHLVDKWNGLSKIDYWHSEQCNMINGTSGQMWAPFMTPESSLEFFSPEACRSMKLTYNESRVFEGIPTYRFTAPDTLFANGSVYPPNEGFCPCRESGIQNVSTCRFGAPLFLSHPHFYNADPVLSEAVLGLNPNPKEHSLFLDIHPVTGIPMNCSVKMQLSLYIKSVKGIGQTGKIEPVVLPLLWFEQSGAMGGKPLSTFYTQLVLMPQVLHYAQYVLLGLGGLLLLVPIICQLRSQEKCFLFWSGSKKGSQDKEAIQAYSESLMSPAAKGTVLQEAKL
# SR-BI DiI-HDL act: SR-BI HDL lipid transfer activation; CHO ldlA[mSR-BI] cells, DiI-HDL uptake fluorescence, 3 h; 100 = double the neutral-control signal; activation, % at 12.5 µM; 320,000 tested, 0.096% active;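 active means mean replicate activation of at least 60% and every replicate at or above 60%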;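 further: 0% = median plate neutral-control signal and 100% = twice that signal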
#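 System: LDL receptor-deficient CHO ldlA cells overexpressing murine SR-BI | Timing: 3 h uptake period with compound, 37 °C | Medium: HEPES-buffered (25 mM, pH 7.4) F12 plus 0.5% BSA | Dosing: Single-point compound dose | Signal: Bottom-read fluorescence, 550/595 nm | Read-out: Retained DiI signal reflecting DiI-HDL uptake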
# * hit, by the source's call; . = not tested or not shown; [ ] = remark or other dose. Only some compounds are listed: those with a hit (about 2.1% of all), similar ones and a draw of the others.
SMILES,ARNT TACC3 PPI,miR122 inh,CAL PDZ FP-1,CAL PDZ FP-2,SR-BI HDL uptake,SR-BI DiI-HDL act
CCOC(=O)C1CCN(C(=O)/C(=C/c2ccccc2)NC(=O)c2ccccc2)CC1,-5,2,51*,.,-18,18
COc1ccc(NC(=O)N(C)C[C@H]2Oc3c(NS(=O)(=O)c4ccccc4)cccc3C(=O)N([C@@H](C)CO)C[C@H]2C)cc1,.,-1[16.7 µM],.,.,.,.
CC(=O)N1CCc2cc(S(=O)(=O)NCCCN3CCN(Cc4ccccc4)CC3)ccc21,-3,302*,.,0,-7,7
O=C(CCl)N1c2ccccc2CCc2ccccc21,8,-7,46*,-16,5,-5
CC(=O)NCCC(=O)Nc1sc2c(c1-c1nc3ccccc3[nH]1)CCCC2,1,9,-1,3,69,-69
COc1ccc(S(=O)(=O)N(C)CC(=O)N2CCOCC2)cc1,-12,-4,-3,0,-26,26
COc1ccc(NC(=O)Nc2ccc3c(c2)C(=O)N([C@H](C)CO)C[C@H](C)[C@H](CN(C)S(=O)(=O)c2ccc(C)cc2)OCCCC[C@H](C)O3)cc1,24,11[16.7 µM],.,.,.,.
Cc1sc(NC(=O)c2ccco2)c(C(c2cccnc2)N2CCC(C)CC2)c1C (stereo not drawn),-2,-20,43*,0,-2,2
O=C1c2ccccc2C(=O)N1CCCn1ccnc1,1,2,0,0,-27,27
CN[C@H]1CCc2cc(OC)c(OC)c(OC)c2-c2ccc(N(C)CC(OC)OC)c(=O)cc21,-21,130*,-2,.,-6,6
Nc1[nH]c(=O)nc(Nc2ccccc2)c1N=O,28*,.,-7,-1,-9,9
Cc1cc(C)nc(N/N=C/C2=C(N3CCOCC3)C(=C/c3ccccc3)/CC2)n1,20,-3,3,1,90*,-90
Cc1noc(C)c1S(=O)(=O)N(C)C[C@H]1OCCCC[C@@H](C)Oc2ccc(NS(=O)(=O)c3cccs3)cc2C(=O)N([C@@H](C)CO)C[C@@H]1C,1,3[16.7 µM],.,.,.,.
CNC[C@@H]1Oc2ncc(C#CC3CCCCC3)cc2C(=O)N([C@@H](C)CO)C[C@@H]1C,.,-3[16.7 µM],.,.,.,.
CO[C@H]1CN(C)C(=O)c2cc(NS(=O)(=O)c3ccccc3Cl)ccc2OC[C@H](C)NC[C@H]1C,-13,-7[16.7 µM],.,.,.,.
CCC/C=N/NC(=O)c1cccc(Br)c1,-3,-3,86*,-1,-7,7
CCC(CC)C(=O)Nc1nc(-c2ccc3c(c2)CCN3C(=O)C2CC2)c(C)s1,-2,3,-2,0,59,-59
CC(C)[C@@H](C)NC(=O)N(C)C[C@H]1OCc2ccccc2-c2ccccc2C(=O)N([C@H](C)CO)C[C@@H]1C,11,.,.,.,.,.
CCN1[C@@H]2c3ccc(/C=C/c4ccccc4)c(=O)n3C[C@@H]2[C@@H](CO)[C@@H]1C(=O)N(C)C,-3,5[16.7 µM],.,.,.,.
N=C1C=CC(=C(c2ccc(N)cc2)c2ccc(N)cc2)C=C1,3,-15,3,2,104*,-104
CO[C@@H]1CC[C@@H]2CCOc3ccc(C#N)cc3C(=O)N(C)C[C@@H](C)C(=O)N(C)C[C@H]1O2,-6,.,.,.,.,.
COc1ccc(-c2nn(-c3ccccc3)cc2/C=N/Nc2ccc3ccccc3n2)cc1OC,2,.,-3,0,33,-33
COc1ccc(N(CC(=O)N2CCCCCC2)S(=O)(=O)c2ccc(OC)c(OC)c2)cc1,-2,17,51*,-1,9,-9
COc1ccc(NC(=O)N(C)C[C@@H]2Oc3ccc(NS(=O)(=O)c4ccc(Cl)cc4)cc3C(=O)N([C@@H](C)CO)C[C@@H]2C)cc1,-36,3[16.7 µM],.,.,.,.
C[C@@H]1CN([C@H](C)CO)S(=O)(=O)c2ccc(-c3ccc(F)cc3)cc2O[C@@H]1CN(C)C(=O)C1CCCCC1,-3,-6[16.7 µM],.,.,.,.
SMILES,ARNT TACC3 PPI,miR122 inh,CAL PDZ FP-1,CAL PDZ FP-2,SR-BI HDL uptake,SR-BI DiI-HDL act
CN1CCN(C(=O)C[C@H]2C[C@@H]3c4cc(NC(=O)CC5CC5)ccc4O[C@@H]3[C@H](CO)O2)CC1,.,2[16.7 µM],.,.,.,.
Cc1cc(C)n2c(SCC(=O)N(CC(C)C)c3c(N)n(CC(C)C)c(=O)[nH]c3=O)nnc2n1,-6,.,70*,-1,11,-11
COc1ccc(NC(=O)CCNC(=O)C2CCN(S(=O)(=O)c3ccc(OC)cc3)CC2)cc1,3,2,-7,-2,7,-7
O=C(O)C[C@H]1C[C@@H]2c3cc(NS(=O)(=O)c4ccccc4)ccc3O[C@@H]2[C@H](CO)O1,-2,-3[16.7 µM],.,.,.,.
O=[N+]([O-])c1cc(/C=N/N/C(=N/c2ccccn2)c2ccccn2)ccc1O,66*,.,4,-1,-7,7
Cc1cccc(C(=O)NNC(=O)C23CC4CC(CC(C4)C2)C3)c1O,-3,-1,0,-2,100*,-100
CCOc1cc(/C=N\NC(=O)c2ccc(NC(=O)C(C)(C)C)cc2)ccc1OC(=O)c1ccc(C)cc1,-2,1,-3,-1,54,-54
O=C(CCN1CCCCC1)NCC[C@H]1CC[C@H](NC(=O)Nc2ccc(Cl)cc2)[C@@H](CO)O1,3,.,.,.,.,.
CN1CCC(OC(=O)COc2ccc(F)cc2)CC1,-4,-5,47*,11,-19,19
NNC(=O)CSc1cccc2cccnc12,48*,.,-1,-5,-41,41
C/C(=N\NC(=O)c1cccc2ccccc12)c1cccnc1,1,-4,1,-3,-24,24
CCN(CC)C(=O)c1sc2nc(Cc3ccccc3)[nH]c(=O)c2c1C,0,-1,2,0,16,-16
CCOC(=O)c1oc2cc(O)ccc2c(=O)c1-c1ccccc1OC,-3,-3,-4,-1,.,.
C[C@@H]1CN([C@H](C)CO)C(=O)c2cc(NC(=O)c3ccccc3)ccc2O[C@@H](C)CCCCO[C@H]1CN(C)Cc1ccc(C(=O)O)cc1,-15,4[16.7 µM],.,.,.,.
CC1CC(C)CN(C(=O)CCn2c(=O)oc3ccccc32)C1 (stereo not drawn),-3,0,45*,14,-13,13
CCC(C)C(=O)N1c2ccccc2C(=C2SC(C(=O)OC)=C(C(=O)OC)S2)C(=S)C1(C)C (stereo not drawn),.,-9,-2,-1,89*,-89
O=C(Nc1ccccc1N1CCN(C(=O)c2ccccc2)CC1)c1ccc(Cl)cc1,3,12,-3,-2,14,-14
O=C(CN(c1cccc(Br)c1)S(=O)(=O)c1ccccc1)N/N=C/c1cc([N+](=O)[O-])ccc1O,30,-3,.,0,124*,-124
COC(=O)c1ccc(NS(=O)(=O)c2cc(C)ccc2OC)cc1,-8,150*,-1,-1,-6,6

# Compound activity: PubChem, Broad Institute
